This is an account of results in ChEMBL document CHEMBL1151419, “Antimicrobial effect of halocidin-derived peptide in a mouse model of Listeria infection” (Antimicrob Agents Chemother, 2007).

≈ marks a conversion by molar mass, not a printed value. Calls of active or inactive are those of the source. The rule behind the calls is not given here. Bridge positions count the residues as written; N and C are the ends. Peptide text beside a SMILES is read from it. I, II: the chains in the order shown.

The test system of series [1] is Enterococcus faecium. As to the kind of experiment: Antimicrobial activity against vancomycin-resistant Enterococcus faecium CCARM 5029 after 18 hrs by broth microdilution assay in presence of 150 mM NaCl. It counts as functional. The following applies: CCARM 5029, 18 h. In a few lines:
(§1)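 Same broth microdilution, but the medium was Mueller-Hinton broth supplemented with 150 mM NaCl. Inoculum 2 x 10^5 CFU/ml final. Peptide twofold series in 0.01% acetic acid (stocks 640 to 10 µg/ml). After 18 h at 37°C, MIC read as the lowest concentration with no visible growth.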
In general terms: Broth dilution looks for growth in wells or tubes with falling amounts of substance.

For series [2], the system named is Staphylococcus aureus. The series can be described thus: Antimicrobial activity against methicillin-resistant Staphylococcus aureus CCARM 3695 treated with supernatant containing 2 mg drug incubated for 10 mins with PBS containing 50 % normal human serum centrifuged for 3 hrs by radial diffusion assay. In kind it is functional, organism-based. In a few lines: (§2)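 2 mg peptide incubated 10 min at 37°C in 2 ml PBS, either serum-free or with 50% heat-treated normal human serum. Spun 3 h at 295,000 x g, 4°C. Then 5 µl of supernatant tested by radial diffusion against mid-log MRSA (4 x 10^6 CFU/ml underlay, 3 h at 37°C, overlay, overnight); clear zones measured.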

For series [3], the system named is Staphylococcus aureus. The series can be described thus: Antimicrobial activity against methicillin-resistant Staphylococcus aureus CCARM 3695 treated with sample containing 200 ug/ml drug incubated with PBS containing 50% normal human serum for 10 mins measured after 3 hrs by radial diffusion assay. It counts as functional, organism-based. The gist of the method: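 Normal human serum from three donors, heat-treated 30 min at 56°C. Peptide at 25–200 µg/ml in PBS with 50% serum, held 10 min at 37°C; 5 µl placed in 3-mm wells. Underlay: 1% agarose, 9 mM phosphate, 1 mM citrate, 0.3 mg/ml TSB, pH 7.4, with 4 x 10^6 CFU/ml mid-log MRSA. After 3 h at 37°C, overlaid (1% agarose, 6% TSB), incubated overnight. Clear zones in units (1 mm = 10 units); triplicate means.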

The test system of series [4] is Staphylococcus aureus. As to the kind of experiment: Antimicrobial activity against methicillin-resistant Staphylococcus aureus CCARM 3695 after 18 hrs by broth microdilution assay. In kind it is functional. The following applies: CCARM 3695, 18 h. In a few lines: (§3)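 Broth microdilution (modified CLSI). Overnight stationary-phase Mueller-Hinton broth cultures diluted to 2 x 10^5 CFU/ml final. Peptide serially twofold diluted in 0.01% acetic acid (stock series 640 down to 10 µg/ml); 11 µl added to 100 µl of bacteria. After 18 h at 37°C, MIC taken as the lowest concentration preventing visible turbidity.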

The subject of series [5] is Staphylococcus aureus. The series can be described thus: Antimicrobial activity against methicillin-resistant Staphylococcus aureus CCARM 3695 after 18 hrs by broth microdilution assay in presence of 150 mM NaCl. Conditions: CCARM 3695, 18 h. In kind it is functional. The gist of the method: as §1
Series [6] concerns Listeria monocytogenes. As to the kind of experiment: Antimicrobial activity against Listeria monocytogenes ATCC 19111 after 18 hrs by broth microdilution assay. The following applies: ATCC 19111, 18 h. It counts as functional. In a few lines:
(§4)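 Bacteria were grown overnight to stationary phase in Mueller-Hinton broth at 37°C and diluted to 2 x 10^5 CFU/ml. Line 3 used MHB plus 150 mM NaCl. Peptide stock (640 µg/ml in 0.01% acetic acid) was twofold serially diluted to 10 µg/ml, and 11 µl was added per 100 µl of cells. Turbidity was read after 18 h at 37°C; MIC was the minimum concentration visibly inhibiting growth.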

Series [7] relates to Listeria monocytogenes. The series can be described thus: Antimicrobial activity against Listeria monocytogenes ATCC 19111 after 18 hrs by broth microdilution assay in presence of 150 mM NaCl. In kind it is functional. The following applies: ATCC 19111, 18 h. The gist of the method: as §4
In series [8] the test system is Enterococcus faecium. The series can be described thus: Antimicrobial activity against vancomycin-resistant Enterococcus faecium CCARM 5029 after 18 hrs by broth microdilution assay. In kind it is functional. The following applies: CCARM 5029, 18 h. The gist of the method: as §3
Series [9] concerns Staphylococcus aureus. As to the kind of experiment: Antimicrobial activity against methicillin-resistant Staphylococcus aureus CCARM 3695 treated with supernatant containing 2 mg drug incubated for 10 mins with PBS centrifuged for 3 hrs by radial diffusion assay. It counts as functional, organism-based. In a few lines:
as §2

The test system of series [10] is Listeria monocytogenes. The series can be described thus: Antibacterial activity against Listeria monocytogenes ATCC 19111 in assay tube containing mixture of erythrocyte/Listeria monocytogenes cells assessed as logarithmic reduction in CFU after 30 mins. It counts as functional. In a few lines: (§5)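 Washed mid-log L. monocytogenes (final 1 x 10^5 CFU/ml) was mixed with human blood cells (final 5 x 10^8 cells/ml) and peptide (final 40 µg/ml) in PBS at 37°C. A peptide-free control was included. At 10, 20 and 30 min, aliquots were plated on TSA and colonies counted after overnight growth. Blood cells were counted by hemocytometer under light microscopy.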

Series [11] can be described thus: Toxicity against human erythrocytes in assay tube containing mixture of erythrocytes/Listeria monocytogenes cells at 40 ug/ml after 30 mins. In kind it is cell-based. Conditions: erythrocyte, 0.5 h. The gist of the method: as §5

As for `CC(C)C[C@H](NC(=O)CNC(=O)[C@H](Cc1cnc[nH]1)NC(=O)[C@H](Cc1cnc[nH]1)NC(=O)[C@H](CC(C)C)NC(=O)[C@H](CC(C)C)NC(=O)[C@H](C)NC(=O)[C@H](CC(N)=O)NC(=O)[C@H](CC(C)C)NC(=O)[C@H](Cc1c[nH]c2ccccc12)NC(=O)[C@@H](N)CCCCN)C(=O)N[C@@H](CC(N)=O)C(=O)N[C@@H](CSSC[C@H](NC(=O)[C@H](CC(N)=O)NC(=O)[C@H](CC(C)C)NC(=O)CNC(=O)[C@H](Cc1cnc[nH]1)NC(=O)[C@H](Cc1cnc[nH]1)NC(=O)[C@H](CC(C)C)NC(=O)[C@H](CC(C)C)NC(=O)[C@H](C)NC(=O)[C@H](CC(N)=O)NC(=O)[C@H](CC(C)C)NC(=O)[C@H](Cc1c[nH]c2ccccc12)NC(=O)[C@@H](N)CCCCN)C(=O)N[C@@H](C)C(=O)N[C@@H](CCCCN)C(=O)NCC(=O)N[C@H](C(=O)N[C@@H](CC(C)C)C(=O)N[C@@H](C)C(=O)O)C(C)C)C(=O)N[C@@H](C)C(=O)N[C@@H](CCCCN)C(=O)NCC(=O)N[C@H](C(=O)N[C@@H](CC(C)C)C(=O)N[C@@H](C)C(=O)O)C(C)C` (I: H-KWLNALLHHGLNCAKGVLA-OH / II: H-KWLNALLHHGLNCAKGVLA-OH; disulfide I:13-II:13), the MIC with Enterococcus faecium [1] came out at 4 µg/mL; in the series on Staphylococcus aureus [4], 4 µg/mL (≈ 0.972 µM); with Staphylococcus aureus [5], 8 µg/mL; with Listeria monocytogenes [6], 4 µg/mL (≈ 0.972 µM); with Listeria monocytogenes [7] it was 8 µg/mL; in the series with Enterococcus faecium [8], 4 µg/mL (≈ 0.972 µM). Besides, the outcome in the series on Staphylococcus aureus [2] and in the series with Staphylococcus aureus [3] was inactive.

Take `CC(C)C[C@H](NC(=O)CNC(=O)[C@H](Cc1cnc[nH]1)NC(=O)[C@H](Cc1cnc[nH]1)NC(=O)[C@H](CC(C)C)NC(=O)[C@H](CC(C)C)NC(=O)[C@H](C)N)C(=O)N[C@@H](CC(N)=O)C(=O)N[C@@H](CSSC[C@H](NC(=O)[C@H](CC(N)=O)NC(=O)[C@H](CC(C)C)NC(=O)CNC(=O)[C@H](Cc1cnc[nH]1)NC(=O)[C@H](Cc1cnc[nH]1)NC(=O)[C@H](CC(C)C)NC(=O)[C@H](CC(C)C)NC(=O)[C@H](C)NC(=O)[C@H](CC(N)=O)NC(=O)[C@H](CC(C)C)NC(=O)[C@@H](N)Cc1c[nH]c2ccccc12)C(=O)N[C@@H](C)C(=O)N[C@@H](CCCCN)C(=O)NCC(=O)N[C@H](C(=O)N[C@@H](CC(C)C)C(=O)N[C@@H](C)C(=O)O)C(C)C)C(=O)N[C@@H](C)C(=O)N[C@@H](CCCCN)C(=O)NCC(=O)N[C@H](C(=O)N[C@@H](CC(C)C)C(=O)N[C@@H](C)C(=O)O)C(C)C` [HALOCIDIN] (I: H-WLNALLHHGLNCAKGVLA-OH / II: H-ALLHHGLNCAKGVLA-OH; disulfide I:12-II:9): the MIC is more than 64 µg/mL in the series on Enterococcus faecium [1]; 16 µg/mL (≈ 4.64 µM) against Staphylococcus aureus [4]; 32 µg/mL with Staphylococcus aureus [5]; 64 µg/mL (≈ 18.6 µM) against Listeria monocytogenes [6]; more than 64 µg/mL with Listeria monocytogenes [7]; 64 µg/mL (≈ 18.6 µM) in the series on Enterococcus faecium [8]. The outcome with Staphylococcus aureus [2] and in the series on Staphylococcus aureus [9] was Active.

Consider `CC[C@H](C)[C@H](NC(=O)CN)C(=O)NCC(=O)N[C@@H](C)C(=O)N[C@H](C(=O)N[C@@H](CC(C)C)C(=O)N[C@@H](CCCCN)C(=O)N[C@H](C(=O)N[C@@H](CC(C)C)C(=O)N[C@H](C(=O)N[C@H](C(=O)NCC(=O)N[C@@H](CC(C)C)C(=O)N1CCC[C@H]1C(=O)N[C@@H](C)C(=O)N[C@@H](CC(C)C)C(=O)N[C@H](C(=O)N[C@@H](CO)C(=O)N[C@@H](Cc1c[nH]c2ccccc12)C(=O)N[C@H](C(=O)N[C@@H](CCCCN)C(=O)N[C@@H](CCCNC(=N)N)C(=O)N[C@@H](CCCCN)C(=O)N[C@@H](CCCNC(=N)N)C(=O)N[C@@H](CCC(N)=O)C(=O)N[C@@H](CCC(N)=O)C(N)=O)[C@@H](C)CC)[C@@H](C)CC)[C@@H](C)O)[C@@H](C)O)C(C)C)C(C)C` [MELITTIN], for which, in the series on Listeria monocytogenes [10], the outcome was Active. The Activity result in series [11] is “Toxic”.

Turning to H-RRWVRRVRRVWRRVVRVVRRWVRR-OH, the outcome in the series on Listeria monocytogenes [10] was Active. The Activity result in series [11] is recorded as “Toxic”.

As a reminder, the MIC is the lowest concentration found to suppress growth.
